Active and inactive are the calls of the source. The rule behind the calls is not given here.
Tests used:
Aggrecan core protein = Aggrecan core protein (Bos taurus, UniProt P13608); assay: Binding affinity to bovine articular cartilage aggrecan by SPR analysis
H-EMC-SS [1] = assay: Antiproliferative activity against human HEMC-SS cells treated for 24 hrs under hypoxic condition followed by compound wash-out and incubated under normoxic condition for 48 hrs by alamar blue assay; format: functional, cell-based
How it was run: (§1)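 HEMC-SS chondrosarcoma cells (DMEM/F12, 10% FCS, gentamicin) seeded 20.10^3/well, adhered overnight; drug dilution series added, final DMSO 0.5%. Exposed 24 h under normoxia (21% O2, 5% CO2, 37°C) or hypoxia (N2, O2<0.3%, 37°C), then washed with PBS and grown 48 h in normoxia. AlamarBlue viability; IC50 = 50% growth inhibition; at least triplicate, mean ± SD.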

[2] = target: Aggrecan core protein (Bos taurus) (UniProt P13608); assay: Binding affinity to bovine articular cartilage aggrecan at 500 uM by SPR analysis
How it was run: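 Aggrecan immobilised on sensor chip, free sites blocked with 1 M ethanolamine pH 8.5. Primary screen as binding level at 500 µM analyte in HBS-P+ running buffer, 30 µL/min, 600 s association, 200 s dissociation. Response corrected against a flow cell without aggrecan; regeneration with 2 M NaCl, 150 s.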

H-EMC-SS [3] = assay: Selectivity index, ratio of IC50 for human HEMC-SS cells under normoxic condition to IC50 for human HEMC-SS cells under hypoxic condition; format: functional
H-EMC-SS [4] = assay: Antiproliferative activity against human HEMC-SS cells treated for 24 hrs under normoxic condition followed by compound wash-out and incubated under normoxic condition for 48 hrs by alamar blue assay; format: cell-based; how it was run: as §1
[5] = Prodrug activation in pH 7.4 PBS buffer assessed as 15 ug/ml Escherichia coli nitroreductase-mediated corresponding phosphoramidate anion formation by measuring half life at 37 degC in presence of NADPH by RP-HPLC analysis; conditions: isolated protein
How it was run: (§2)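 Recombinant E. coli nitroreductase (final 25 or 15 µg/mL) with prodrug 17 µM and NADPH 0.9 mM final, in 10 mM sodium phosphate pH 7.4, 37°C. Aliquots over 2 h run on C18 RP-HPLC; remaining prodrug from peak area at 322 nm. Enzyme-free NADPH controls run in parallel.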

[6] = Prodrug activation in pH 7.4 PBS buffer assessed as 25 ug/ml Escherichia coli nitroreductase-mediated corresponding phosphoramidate anion formation by measuring half life at 37 degC in presence of NADPH by RP-HPLC analysis; conditions: isolated protein; how it was run: as §2
[7] = Prodrug activation in 3 equiv sodium dithionite/CH3CN,/cacodylate buffer at pH 7.4 assessed as bis(2-chloroethyl)phosphoramidate anion formation by measuring half life at 37 degC by 31P NMR analysis; format: physicochemical
How it was run: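 Incubation with 3 equiv sodium dithionite in CH3CN/0.1 M cacodylate buffer pH 7.4, probe at 37°C. 31P NMR spectra over 24 h against coaxial Ph3PO reference (26 ppm). Parent loss and phosphoramidate anion formation quantified from peak areas; average of two runs.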

[8] = Stability in rabbit plasma at 37 degC after 24 hrs by 31P NMR analysis; format: ADME, cell-free, Oryctolagus cuniculus
How it was run: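 Heparinised rabbit blood centrifuged (4°C, 1300 g, 10 min) to give plasma. About 10 mg prodrug in 90 µL CH3CN plus 330 µL plasma, followed by 31P NMR at 37°C over 24 h; peak areas, average of two runs.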

[9] = Chemical stability in pH 7.4 sodium phosphate buffer assessed as drug metabolism at 17 uM at 37 degC after 24 hrs by RP-HPLC analysis; format: physicochemical; conditions: read-out: Drug metabolism
How it was run: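 Prodrug at 17 µM in 10 mM sodium phosphate pH 7.4 with 0.13% DMSO, 37°C. Aliquots over 24 h run directly on C18 RP-HPLC (H2O/ACN gradient with 15 mM TFA). Remaining prodrug calculated from peak area at 322 nm.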

[10] = Chemical stability in 3 equiv sodium dithionite/CH3CN,/cacodylate buffer at pH 7.4 at 37 degC after 24 hrs by 31P NMR analysis; format: physicochemical; conditions: pH 7.4, 24 h
[11] = Prodrug activation in pH 7.4 PBS buffer assessed as 15 to 25 ug/ml Escherichia coli nitroreductase-mediated bis(2-chloroethyl)phosphoramidate anion formation by measuring half life at 37 degC in presence of NADPH by RP-HPLC analysis; conditions: isolated protein; how it was run: as §2

Sequence of Aggrecan core protein (P13608 whole entry): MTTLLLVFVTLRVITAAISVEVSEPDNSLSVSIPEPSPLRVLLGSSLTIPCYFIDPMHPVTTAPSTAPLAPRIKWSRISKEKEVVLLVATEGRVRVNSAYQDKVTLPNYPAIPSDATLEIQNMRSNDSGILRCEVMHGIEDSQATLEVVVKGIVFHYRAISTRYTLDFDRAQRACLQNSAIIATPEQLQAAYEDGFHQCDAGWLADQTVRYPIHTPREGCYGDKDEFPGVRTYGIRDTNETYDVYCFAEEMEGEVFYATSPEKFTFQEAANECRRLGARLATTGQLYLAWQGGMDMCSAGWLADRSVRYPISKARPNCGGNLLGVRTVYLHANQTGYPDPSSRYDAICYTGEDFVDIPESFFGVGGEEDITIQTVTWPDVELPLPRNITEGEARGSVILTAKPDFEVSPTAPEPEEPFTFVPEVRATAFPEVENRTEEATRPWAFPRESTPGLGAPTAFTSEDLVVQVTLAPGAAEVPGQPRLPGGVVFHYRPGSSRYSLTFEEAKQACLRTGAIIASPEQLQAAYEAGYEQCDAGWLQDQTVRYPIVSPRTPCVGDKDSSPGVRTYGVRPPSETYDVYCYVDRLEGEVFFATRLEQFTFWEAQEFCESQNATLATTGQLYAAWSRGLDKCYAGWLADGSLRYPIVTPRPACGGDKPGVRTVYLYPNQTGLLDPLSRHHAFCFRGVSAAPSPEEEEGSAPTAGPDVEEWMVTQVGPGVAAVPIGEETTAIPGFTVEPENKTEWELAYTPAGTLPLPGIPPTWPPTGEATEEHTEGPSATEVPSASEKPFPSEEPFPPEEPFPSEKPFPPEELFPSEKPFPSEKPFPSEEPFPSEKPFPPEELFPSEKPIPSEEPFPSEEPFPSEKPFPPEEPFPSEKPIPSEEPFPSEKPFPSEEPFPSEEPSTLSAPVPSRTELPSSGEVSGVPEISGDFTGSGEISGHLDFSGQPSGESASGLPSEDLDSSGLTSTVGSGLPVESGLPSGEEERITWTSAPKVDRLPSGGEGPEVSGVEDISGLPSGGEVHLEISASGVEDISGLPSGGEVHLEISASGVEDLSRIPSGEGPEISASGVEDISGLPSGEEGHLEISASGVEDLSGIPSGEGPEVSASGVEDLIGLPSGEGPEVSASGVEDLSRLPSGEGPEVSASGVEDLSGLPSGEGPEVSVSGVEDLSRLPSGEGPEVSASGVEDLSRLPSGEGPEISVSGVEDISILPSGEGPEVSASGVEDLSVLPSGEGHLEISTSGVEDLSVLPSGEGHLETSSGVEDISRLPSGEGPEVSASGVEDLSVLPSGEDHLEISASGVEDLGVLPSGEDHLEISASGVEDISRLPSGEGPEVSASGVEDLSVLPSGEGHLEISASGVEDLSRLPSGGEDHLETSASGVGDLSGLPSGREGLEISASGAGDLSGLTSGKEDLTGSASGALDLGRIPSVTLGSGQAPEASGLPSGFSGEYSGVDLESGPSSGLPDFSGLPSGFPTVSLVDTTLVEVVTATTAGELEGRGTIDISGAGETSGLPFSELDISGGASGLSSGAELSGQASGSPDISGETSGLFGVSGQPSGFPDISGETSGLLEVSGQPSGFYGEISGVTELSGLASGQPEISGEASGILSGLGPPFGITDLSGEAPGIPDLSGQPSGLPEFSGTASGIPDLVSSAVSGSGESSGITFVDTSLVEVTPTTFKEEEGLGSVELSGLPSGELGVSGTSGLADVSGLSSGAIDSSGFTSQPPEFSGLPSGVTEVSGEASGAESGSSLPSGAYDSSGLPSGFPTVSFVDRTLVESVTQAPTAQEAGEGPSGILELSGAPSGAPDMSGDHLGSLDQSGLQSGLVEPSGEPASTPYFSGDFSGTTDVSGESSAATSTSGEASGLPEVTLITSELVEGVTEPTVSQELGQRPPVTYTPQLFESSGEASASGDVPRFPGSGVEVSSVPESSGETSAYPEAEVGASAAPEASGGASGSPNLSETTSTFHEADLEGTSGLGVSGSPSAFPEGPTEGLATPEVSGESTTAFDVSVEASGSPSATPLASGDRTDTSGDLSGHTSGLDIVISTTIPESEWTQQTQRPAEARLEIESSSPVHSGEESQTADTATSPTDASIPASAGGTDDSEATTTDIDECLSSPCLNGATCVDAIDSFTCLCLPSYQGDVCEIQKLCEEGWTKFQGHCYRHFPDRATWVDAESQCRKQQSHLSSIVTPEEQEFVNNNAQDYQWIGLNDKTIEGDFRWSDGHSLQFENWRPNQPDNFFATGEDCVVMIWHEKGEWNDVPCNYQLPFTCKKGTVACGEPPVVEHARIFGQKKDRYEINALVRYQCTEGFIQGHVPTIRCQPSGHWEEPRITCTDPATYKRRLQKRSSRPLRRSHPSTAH
Sequence of Aggrecan core protein (Bos taurus) (P13608 whole entry): as above

Row | SMILES | Kd (Aggrecan core protein) | IC50 (H-EMC-SS [1]) | Activity [2] | Ratio IC50 (H-EMC-SS [3]) | IC50 (H-EMC-SS [4]) | t1/2 [5] | t1/2 [6] | t1/2 [7] | Stability [8] | degraded at 24 h, 17 µM [9] | Stability [10] | t1/2 [11]
1 | CC[N+](C)(C)CCCCNP(=O)(OCc1cnc([N+](=O)[O-])n1C)N(CCCl)CCCl.[I-] (stereo not drawn) | 2020 µM | 1.5 µM | Active | 7 | 10.2 µM | – | – | – | – | – | – | –
2 | Cn1c(COP(=O)(NCCCCC[N+](C)(C)C)N(CCCl)CCCl)cnc1[N+](=O)[O-].[I-] (stereo not drawn) | 4220 µM | 2.4 µM | Active | 11 | 25.8 µM | – | – | – | – | – | – | –
3 | Cn1c(COP(=O)(NCC[N+](C)(C)Cc2ccccc2)N(CCCl)CCCl)cnc1[N+](=O)[O-].[I-] (stereo not drawn) | 2900 µM | 1.1 µM | Active | 6 | 6.4 µM | – | – | – | – | – | – | –
4 | Cn1c(COP(=O)(NCCCCC[N+](C)(C)Cc2ccccc2)N(CCCl)CCCl)cnc1[N+](=O)[O-].[I-] (stereo not drawn) | 2550 µM | 2.8 µM | Active | 10 | 28.9 µM | – | – | – | – | – | – | –
5 | Cn1c(COP(=O)(NCCC[N+](C)(C)C)N(CCCl)CCCl)cnc1[N+](=O)[O-].[I-] (stereo not drawn) | 1290 µM | 4.3 µM | Active | 7 | 29.3 µM | 15 min | 5 min | – | – | – | – | –
6 | CC[N+](C)(CC)CCCCNP(=O)(OCc1cnc([N+](=O)[O-])n1C)N(CCCl)CCCl.[I-] (stereo not drawn) | 4970 µM | 2.4 µM | Active | 6 | 13.4 µM | – | – | – | – | – | – | –
7 | Cn1c(COP(=O)(NCCCC[N+](C)(C)Cc2ccccc2)N(CCCl)CCCl)cnc1[N+](=O)[O-].[I-] (stereo not drawn) | 5270 µM | 1.8 µM | Active | 10 | 18 µM | – | – | – | – | – | – | –
8 | CC[N+](C)(C)CCCCCNP(=O)(OCc1cnc([N+](=O)[O-])n1C)N(CCCl)CCCl.[I-] (stereo not drawn) | 3560 µM | 1.5 µM | Active | 11 | 15.8 µM | – | – | – | – | – | – | –
9 | CC[N+](CC)(CC)CCCNP(=O)(OCc1cnc([N+](=O)[O-])n1C)N(CCCl)CCCl.[I-] (stereo not drawn) | 3490 µM | 1.4 µM | Active | 7 | 9.7 µM | – | – | – | – | – | – | –
10 | CC[N+](C)(CCCCCNP(=O)(OCc1cnc([N+](=O)[O-])n1C)N(CCCl)CCCl)Cc1ccccc1.[I-] (stereo not drawn) | 3470 µM | 0.8 µM | Active | 16 | 12.9 µM | – | – | – | – | – | – | –
11 | CC[N+](C)(CCCCNP(=O)(OCc1cnc([N+](=O)[O-])n1C)N(CCCl)CCCl)Cc1ccccc1.[I-] (stereo not drawn) | 2100 µM | 1.7 µM | Active | 24 | 40.7 µM | – | – | < 2 min | Stable | < 5% | Stable | < 1 min
12 | Cn1c(COP(=O)(NCCBr)NCCBr)cnc1[N+](=O)[O-] [EVOFOSFAMIDE] | – | 0.13 µM | – | 23 | 2.9 µM | – | – | – | – | – | – | –
13 | Cn1c(COP(=O)(NCCC[N+](C)(C)Cc2ccccc2)N(CCCl)CCCl)cnc1[N+](=O)[O-].[I-] (stereo not drawn) | 2990 µM | 0.4 µM | Active | 14 | 5.4 µM | – | – | – | – | – | – | –
14 | CC[N+](C)(CCCNP(=O)(OCc1cnc([N+](=O)[O-])n1C)N(CCCl)CCCl)Cc1ccccc1.[I-] (stereo not drawn) | – | 2.1 µM | – | 10 | 20.8 µM | – | – | – | – | – | – | –
